Columns and labels:
Mus musculus [1] = organism: Mus musculus; assay: Vmax of compound was derived from purified Folyl-polyglutamate synthase from mouse liver
Procedure, shortened: (§1)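 FPGS was partially purified from mouse liver, and the compounds were run as substrates. Km, Vmax and Vmax/Km came from the kinetic data. Vmax and Vmax/Km are expressed relative to aminopterin run in the same experiment. Each compound was tested in 2–3 experiments on different days.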

L1210 [2] = assay: Compound was measured for growth inhibition of L1210 cells in the presence of thymidine plus hypoxanthine; assay type: functional, cell-based; settings: Mus musculus
Procedure, shortened: (§2)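 Reversal test of an antifolate effect on L1210 cell growth in culture. The drug is given alongside one of three supplements: thymidine alone at 10 μM, hypoxanthine alone at 100 μM, or thymidine 10 μM plus hypoxanthine 100 μM together.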

Dihydrofolate reductase = target: T1, Dihydrofolate reductase (Homo sapiens, UniProt P00374); assay: Compound was tested for its inhibitory activity against dihydrofolate reductase (DHFR), isolated from MTX-resistant WI-L2 cells; assay type: cell-based
T1 sequence (P00374 whole entry): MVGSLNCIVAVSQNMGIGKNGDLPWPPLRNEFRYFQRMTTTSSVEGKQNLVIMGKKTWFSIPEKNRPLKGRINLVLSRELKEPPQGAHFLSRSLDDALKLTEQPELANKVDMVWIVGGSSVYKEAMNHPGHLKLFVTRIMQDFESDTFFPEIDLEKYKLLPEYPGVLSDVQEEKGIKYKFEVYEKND

L1210 [3] = assay: Compound was measured for growth inhibition of L1210 cells in the presence of thymidine; assay type: functional, cell-based; settings: Mus musculus; procedure, shortened: as §2
L1210 [4] = assay: Compound was measured for growth inhibition of L1210 cells in the presence of hypoxanthine; assay type: functional, cell-based; settings: Mus musculus; procedure, shortened: as §2
Mus musculus [5] = organism: Mus musculus; assay: Kinetic constant of compound was derived from purified Folyl-polyglutamate synthase from mouse liver; procedure, shortened: as §1
L1210 [6] = assay: Inhibition of cell growth against L1210 murine leukemia cells; assay type: functional, cell-based; settings: Mus musculus
L1210 [7] = assay: Compound was measured for growth inhibition of L1210 cells in standard medium; assay type: functional, cell-based; settings: Mus musculus
[8] = Inhibition of cell growth against WI-L2 cells; assay type: functional, cell-based; settings: Homo sapiens, WIL2
Mus musculus [9] = organism: Mus musculus; assay: Ratio of Vmax and Km relative to AMT; procedure, shortened: as §1

For `Cc1nc(N)c2nc(CNc3ccc(C(=O)NC(CCC(=O)O)C(=O)O)cc3)cnc2n1` (centres undefined), the Vmax (Mus musculus [1]) was 0.77, the IC50 (L1210 [2]) was > 100 µM and the IC50 (Dihydrofolate reductase) was > 50 µM. For the same compound, the IC50 (L1210 [3]) was 130 nM, the IC50 (L1210 [4]) was 160 nM and the Km (Mus musculus [5]) was 31.7 µM. It also gave an IC50 (L1210 [6]) of 42 nM, an IC50 (L1210 [7]) of 42 nM and an IC50 [8] of 28 nM. The Ratio (Mus musculus [9]) was 0.6.
Work on `Nc1nc(N)c2nc(CNc3ccc(C(=O)N[C@@H](CCC(=O)O)C(=O)O)cc3)cnc2n1` yielded a Vmax (Mus musculus [1]) of 1, a Km (Mus musculus [5]) of 22.8 µM and a Ratio (Mus musculus [9]) of 1.
With `CN(Cc1cnc2nc(N)nc(N)c2n1)c1ccc(C(=O)N[C@@H](CCC(=O)O)C(=O)O)cc1` [METHOTREXATE] the IC50 (L1210 [6]) was 9 nM and the IC50 [8] was 13 nM.
With `Nc1ncnc2ncc(CNc3ccc(C(=O)NC(CCC(=O)O)C(=O)O)cc3)nc12` (centres undefined) the Vmax (Mus musculus [1]) was 0.87, the IC50 (L1210 [2]) was > 100 µM and the IC50 (L1210 [3]) was 160 nM. It also gave an IC50 (L1210 [4]) of 260 nM, a Km (Mus musculus [5]) of 26.4 µM and an IC50 (L1210 [6]) of 82 nM. The IC50 (L1210 [7]) was 82 nM, the IC50 [8] was 81 nM and the Ratio (Mus musculus [9]) was 0.74.
